Assay results from ChEMBL document CHEMBL1142174, “Pyrazinoic acid and its n-propyl ester inhibit fatty acid synthase type I in replicating tubercle bacilli” (2007).

How the values were obtained:
[1] = tested on: Mycobacterium tuberculosis variant bovis BCG; assay: Inhibition of fatty acid synthase 1 in Mycobacterium bovis BCG assessed as incorporation of [1-14C]acetate in C16 biosynthesis at 1500 ug/ml at pH 6.0
Method in brief: (§1)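 M. bovis BCG was exposed to drug in medium at pH 6 or 6.8, then labelled with [1-14C]acetate. Extracted fatty acids were analysed by HPLC for 14C-labelled C16.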

[2] = tested on: Mycobacterium tuberculosis variant bovis BCG; assay: Inhibition of fatty acid synthase 1 in Mycobacterium bovis BCG assessed as incorporation of [1-14C]acetate in C16 biosynthesis at 1500 ug/ml at pH 6.8; method in brief: as §1

O=C(O)c1cnccn1 [PYRAZINOIC ACID]
inhibition [1]: 97%
inhibition [2]: 30%
